Measured values: PubChem BioAssay AID623919 (The Scripps Research Institute Molecular Screening Center, 2012)
Active and inactive are the calls of the source.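 The calls were made as follows: active = recombination in E. coli crosses cut more than 4-fold against the solvent-only control; inactive = cut of 4-fold or less.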

What follows are compounds tested on E. coli V66 Hfr conjugational recombination, colony counts (assay: RecBCD-driven recombination inhibition in E. coli, late-stage follow-up, counter-screen for AddAB inhibitor project, V66 E. coli, colony formation, powder samples, 100 µM (AID 623919)). Settings: at 100 µM; active compounds read high.
Method in brief: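 repeats = duplicate experiments | material = E. coli V66 recipient with Hfr donor | read-out basis = fold reduction in recombinant frequency versus DMSO, viability-adjusted | times = 1 h compound exposure plus 30 min mating | buffer or medium = LB broth | controls = DMSO-only culture | compound dosing = single 100 µM dose | technique = differential plating colony counts | also added = Hfr donor, 1:10 donor-to-recipient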

Compound | fold reduction of recombination
NC(=O)c1ccsc1NC(=O)COC(=O)c1ccc([N+](=O)[O-])o1 | 1.6 (inactive)
Cc1sc(NC(=O)c2ccc(Br)o2)c(C#N)c1C | 1.5 (inactive)
Cc1ccc(C(=O)Nc2sc3c(c2C#N)CCC3)o1 | 2 (inactive)
O=C(OCC(=O)c1cccs1)c1ccc([N+](=O)[O-])o1 | 2.1 (inactive)
N#Cc1c(NC(=O)C2CC=CCC2C(=O)O)sc2c1CCC2 (stereo not drawn) | 1 (inactive)
CCn1cc(C(=O)O)c(=O)c2cnc(N3CCN(C(=S)Nc4ccc5c(c4)OCO5)CC3)nc21 | 1 (inactive)
CC1(C)Cc2c(sc(NC(=O)c3ccco3)c2C#N)CO1 | 2 (inactive)
CC1CCc2c(sc(NC(=O)c3ccc([N+](=O)[O-])o3)c2C#N)C1 (stereo not drawn) | 2 (inactive)
CCn1cc(C(=O)O)c(=O)c2cnc(N3CCN(C(=S)NC(=O)c4ccccc4Cl)CC3)nc21 | 2 (inactive)
CCn1cc(C(=O)O)c(=O)c2cnc(N3CCNCC3)nc21 | 50
N#Cc1c(NC(=O)c2ccccc2)sc2c1CCC2 | 1 (inactive)
O=C(Nc1ncccn1)c1ccc([N+](=O)[O-])o1 | 20
CCn1cc(C(=O)O)c(=O)c2cnc(N3CCN(C(=S)NC(=O)c4cccnc4)CC3)nc21 | 1 (inactive)
CCn1cc(C(=O)O)c(=O)c2cnc(N3CCN(C(=S)Nc4ccccc4Cl)CC3)nc21 | 1 (inactive)
CCn1cc(C(=O)O)c(=O)c2cnc(N3CCN(C(=S)Nc4cccc(C(F)(F)F)c4)CC3)nc21 | 6
CCn1cc(C(=O)O)c(=O)c2cnc(N3CCN(C(=S)NC)CC3)nc21 | 1 (inactive)
CCn1cc(C(=O)O)c(=O)c2cnc(N3CCN(C(=O)Nc4ccccc4)CC3)nc21 | 1 (inactive)
O=C(Nc1cccc(NC(=O)c2ccccc2Cl)c1)c1ccc([N+](=O)[O-])o1 | 2 (inactive)
N#Cc1c(NC(=O)c2ccc(-c3ccccc3[N+](=O)[O-])o2)sc2c1CCCC2 | 1 (inactive)
CCn1cc(C(=O)O)c(=O)c2cnc(N3CCN(C(=S)NC4CC5CCC4C5)CC3)nc21 (stereo not drawn) | 1 (inactive)
CCn1cc(C(=O)O)c(=O)c2cnc(N3CCN(C(=S)Nc4ccccc4C)CC3)nc21 | 1 (inactive)
Cc1cccnc1NC(=O)c1ccc([N+](=O)[O-])o1 | 3 (inactive)
Cc1ccc2nc(/C(C#N)=C\c3ccc([N+](=O)[O-])o3)[nH]c2c1 | 3 (inactive)
N#Cc1c(NC(=O)c2cnccn2)sc2c1CCCC2 | 1 (inactive)

Compound | fold reduction of recombination
CCn1cc(C(=O)O)c(=O)c2cnc(N3CCN(C(=S)Nc4ccccc4F)CC3)nc21 | 2 (inactive)
CCn1cc(C(=O)O)c(=O)c2cnc(N3CCN(C(=S)NC(=O)c4cccc(C)c4)CC3)nc21 | 1 (inactive)
CCn1cc(C(=O)O)c(=O)c2cnc(N3CCN(C(=S)Nc4ccc(Cl)cc4)CC3)nc21 | 1 (inactive)
Nc1c(NC(=O)c2ccc([N+](=O)[O-])o2)sc2c1CCCC2 | 1 (inactive)
O=C(Nc1ccc(N2CCOCC2)cc1)c1ccc([N+](=O)[O-])o1 | 2 (inactive)
CCn1cc(C(=O)O)c(=O)c2cnc(N3CCN(C(=S)NC(=O)c4ccco4)CC3)nc21 | 1 (inactive)
N#Cc1c(NC(=O)c2cccc(F)c2)sc2c1CCCC2 | 1 (inactive)
N#Cc1c(NC(=O)c2ccco2)sc2c1CCC2 | 1 (inactive)
CCn1cc(C(=O)O)c(=O)c2cnc(N3CCN(C(=S)Nc4ccc5c(c4)OCCO5)CC3)nc21 | 1 (inactive)
C=CCNC(=S)N1CCN(c2ncc3c(=O)c(C(=O)O)cn(CC)c3n2)CC1 | 1.5 (inactive)
CCn1cc(C(=O)O)c(=O)c2cnc(N3CCN(C(=S)Nc4ccccc4OC)CC3)nc21 | 1.5 (inactive)
O=C(NCc1cccnc1)c1ccc([N+](=O)[O-])o1 | 18.5
C=CCn1c(Sc2ncc([N+](=O)[O-])s2)n[nH]c1=O | 900
CCn1cc(C(=O)O)c(=O)c2cnc(N3CCN(C(=S)Nc4ccccc4)CC3)nc21 | 1 (inactive)
N#Cc1c(NC(=O)c2ccc([N+](=O)[O-])o2)sc2c1CCCC2 | 1 (inactive)
CCn1cc(C(=O)O)c(=O)c2cnc(N3CCN(C(=S)NC(C)c4ccccc4)CC3)nc21 (stereo not drawn) | 1.5 (inactive)
CC(=O)Nc1ccc2nc(NC(=O)c3ccc([N+](=O)[O-])o3)sc2c1 | 2 (inactive)
CCn1cc(C(=O)O)c(=O)c2cnc(N3CCN(C(=S)NCc4ccccc4)CC3)nc21 | 1 (inactive)
CC1CCc2c(sc(NC(=O)c3ccc([N+](=O)[O-])o3)c2N)C1 (stereo not drawn) | 2 (inactive)
CCn1cc(C(=O)O)c(=O)c2cnc(N3CCN(C(=S)Nc4ccc(F)cc4)CC3)nc21 | 1 (inactive)
N#Cc1c(NC(=O)c2ccccc2C(=O)O)sc2c1CCCC2 | 1 (inactive)
CCn1cc(C(=O)O)c(=O)c2cc(F)c(N3CCN(C(=S)Nc4cccc(C(F)(F)F)c4)CC3)cc21 | 350
N#Cc1c(NC(=O)c2ccc([N+](=O)[O-])o2)sc2c1CCC2 | 3 (inactive)
Cc1ccc(C(=O)Nc2sc3c(c2C#N)CCCCC3)o1 | 3 (inactive)
